The results in this text go back to publication PMC2873839 (Bioorganic & medicinal chemistry, 2010).

This experiment has as its system HeLa cells. As to the kind of experiment: Confocal microscopy of subcellular distribution / nuclear staining. Type of experiment: cell-based. In a few lines:
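HeLa grown in MEM alpha with 10% FBS at 37 °C, 5% CO2, seeded at 4000 cells/well on glass bottom, adhered overnight. Test compound 10–100 μM, 37 °C for 2–19 h, in complete or serum-free medium, then HBSS rinse. Confocal: 63x/1.4 oil objective, 1.1 μm optical slice, excitation 488 nm, emission 560+ nm. Dead cells excluded by morphology; percentage with nuclear staining scored.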

“Also recorded” adds a separate entry of the source.

As for KKKK [Ru-KKKK], the subcellular distribution result (40 μM, 2 h) is recorded as “only faint luminescence in the cytoplasm” and the subcellular distribution entry (100 μM, 4 h, complete medium) is “brighter, punctate cytoplasmic staining; also recorded: punctate staining of the cytoplasm”. For the same substance, where the note is “100 μM, 4 h, complete medium”, the “percentage of cells with additional nuclear staining” value turned out to be 17%.

Regarding KSKKQK [Ru-KSKKQK], the subcellular distribution entry is “only faint punctate luminescence in the cytoplasm and no nuclear staining” (10 μM, 2 h); “same result; also recorded: Punctate staining of the cytoplasm” (10 μM, 19 h, complete medium).

For the substance PKKKRKV [Ru-PKKKRKV], the subcellular distribution entry reads like this: (10 μM, 2 h) “only faint punctate luminescence in the cytoplasm and no nuclear staining”; (10 μM, 19 h, complete medium) “same result; also recorded: Punctate staining of the cytoplasm”.
